Data: BindingDB's records for doi:10.1021/jm970671g (Signal Pharmaceuticals, 1998)

Biological target: T1, Nuclear factor NF-kappa-B p105 subunit (Homo sapiens, UniProt P19838)
T1 sequence (P19838 whole entry): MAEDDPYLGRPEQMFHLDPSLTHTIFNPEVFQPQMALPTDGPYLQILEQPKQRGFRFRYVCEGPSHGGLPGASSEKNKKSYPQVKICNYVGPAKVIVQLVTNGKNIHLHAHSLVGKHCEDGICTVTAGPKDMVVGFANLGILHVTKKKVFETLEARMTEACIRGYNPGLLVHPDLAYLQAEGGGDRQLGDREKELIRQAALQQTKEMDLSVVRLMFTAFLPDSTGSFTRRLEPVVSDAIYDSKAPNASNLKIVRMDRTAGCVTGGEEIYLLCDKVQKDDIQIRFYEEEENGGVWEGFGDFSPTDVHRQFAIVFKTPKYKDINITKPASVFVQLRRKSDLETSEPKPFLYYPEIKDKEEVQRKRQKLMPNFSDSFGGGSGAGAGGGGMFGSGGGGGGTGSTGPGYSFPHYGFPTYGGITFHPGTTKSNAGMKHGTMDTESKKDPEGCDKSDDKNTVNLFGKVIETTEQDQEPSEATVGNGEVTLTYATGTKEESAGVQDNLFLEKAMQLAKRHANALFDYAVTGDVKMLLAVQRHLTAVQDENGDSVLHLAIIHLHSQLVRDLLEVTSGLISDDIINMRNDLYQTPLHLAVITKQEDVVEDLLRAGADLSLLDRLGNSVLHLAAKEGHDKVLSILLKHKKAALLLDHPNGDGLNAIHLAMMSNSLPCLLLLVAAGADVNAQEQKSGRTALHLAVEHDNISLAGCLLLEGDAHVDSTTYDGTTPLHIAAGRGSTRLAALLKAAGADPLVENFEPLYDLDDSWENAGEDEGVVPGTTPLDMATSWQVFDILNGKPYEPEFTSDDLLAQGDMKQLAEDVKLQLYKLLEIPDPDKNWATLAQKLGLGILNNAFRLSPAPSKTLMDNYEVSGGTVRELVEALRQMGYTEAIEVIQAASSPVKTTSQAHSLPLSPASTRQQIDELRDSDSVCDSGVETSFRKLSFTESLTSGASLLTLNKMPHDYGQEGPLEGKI
Test: In vitro inhibitory activity against human Jurkat T-Cells stably transfected with an Nuclear factor kappa B transcription factor
Method in brief: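 Jurkat T-cells stably carrying NF-κB site (MHC promoter) on minimal SV-40 promoter driving luciferase, plated 1 × 10^6 cells/mL in 10% Serum-Plus 18 h prior. Compound in 0.2% DMSO/H2O added 0.5 h at 37 °C; induced with PMA 50 ng/mL and PHA 1 μg/mL, 5 h at 37 °C. Lysate luminescence read; IC50 = concentration halving luciferase versus control.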

Row | Structure (SMILES) | IC50 [nM]
1 | O=C(Nc1ccc(C(F)(F)F)cc1)c1cnc(Cl)nc1C(F)(F)F [2-Chloro-4-trifluoromethyl-pyrimidine-5-carboxylic acid (4-trifluoromethyl-phenyl)-amide] | 380
2 | COc1cc(NC(=O)c2cnc(Cl)nc2C(F)(F)F)cc(OC)c1 [2-Chloro-4-trifluoromethyl-pyrimidine-5-carboxylic acid (3,5-dimethoxy-phenyl)-amide] | 1200
3 | CN(C(=O)c1cnc(Cl)nc1C(F)(F)F)c1cc(Cl)cc(Cl)c1 [2-Chloro-4-trifluoromethyl-pyrimidine-5-carboxylic acid (3,5-dichloro-phenyl)-methyl-amide] | 2300
4 | O=C(Nc1cc(Cl)cc(Cl)c1)c1cnc(NC2CCCCC2)nc1C(F)(F)F [2-Cyclohexylamino-4-trifluoromethyl-pyrimidine-5-carboxylic acid (3,5-dichloro-phenyl)-amide] | > 10000
5 | O=C(Nc1cc(Cl)c(Cl)c(Cl)c1)c1cnc(Cl)nc1C(F)(F)F [2-Chloro-4-trifluoromethyl-pyrimidine-5-carboxylic acid (3,4,5-trichloro-phenyl)-amide] | 900
6 | CCCCNC(=O)c1cc(NC(=O)c2cnc(Cl)nc2C(F)(F)F)cc(C(F)(F)F)c1 [2-Chloro-4-trifluoromethyl-pyrimidine-5-carboxylic acid (3-butylcarbamoyl-5-trifluoromethyl-phenyl)-amide] | > 10000
7 | O=C(Nc1cc(Cl)cc(Cl)c1)c1cnc(NCc2ccccc2)nc1C(F)(F)F [2-Benzylamino-4-trifluoromethyl-pyrimidine-5-carboxylic acid (3,5-dichloro-phenyl)-amide] | > 10000
8 | O=C(Nc1cc(C(F)(F)F)cc(C(F)(F)F)c1)c1cnc(Cl)nc1C(F)(F)F [2-Chloro-4-trifluoromethyl-pyrimidine-5-carboxylic acid (3,5-bis-trifluoromethyl-phenyl)-amide] | 50
9 | CN(C)c1ncc(C(=O)Nc2cc(Cl)cc(Cl)c2)c(C(F)(F)F)n1 [2-Dimethylamino-4-trifluoromethyl-pyrimidine-5-carboxylic acid (3,5-dichloro-phenyl)-amide] | > 10000
10 | O=C(c1cnc(Cl)nc1C(F)(F)F)N(Cc1ccccc1)c1cc(Cl)cc(Cl)c1 [2-Chloro-4-trifluoromethyl-pyrimidine-5-carboxylic acid benzyl-(3,5-dichloro-phenyl)-amide] | 2700
11 | O=C(Nc1ccccc1)c1cnc(Cl)nc1C(F)(F)F [2-Chloro-4-trifluoromethyl-pyrimidine-5-carboxylic acid phenylamide] | > 10000
12 | Cc1cc(NC(=O)c2cnc(Cl)nc2C(F)(F)F)on1 [2-Chloro-4-trifluoromethyl-pyrimidine-5-carboxylic acid (3-methyl-isoxazol-5-yl)-amide] | 4000
13 | CCCCNc1ncc(C(=O)Nc2cc(Cl)cc(Cl)c2)c(C(F)(F)F)n1 [2-Butylamino-4-trifluoromethyl-pyrimidine-5-carboxylic acid (3,5-dichloro-phenyl)-amide] | > 10000
14 | Cc1cccc(C)c1NC(=O)c1cnc(Cl)nc1C(F)(F)F [2-Chloro-4-trifluoromethyl-pyrimidine-5-carboxylic acid (2,6-dimethyl-phenyl)-amide] | > 10000
15 | NC(=O)c1cc(NC(=O)c2cnc(Cl)nc2C(F)(F)F)cc(C(F)(F)F)c1 [2-Chloro-4-trifluoromethyl-pyrimidine-5-carboxylic acid (3-carbamoyl-5-trifluoromethyl-phenyl)-amide] | 5000
16 | O=C(Nc1cc(Cl)cc(Cl)c1)c1cnc(=O)[nH]c1C(F)(F)F [2-Hydroxy-4-trifluoromethyl-pyrimidine-5-carboxylic acid (3,5-dichloro-phenyl)-amide] | > 10000
17 | O=C(Nc1cc(Cl)cc(Cl)c1)c1cnc(Cl)nc1C(F)(F)F [2-Chloro-4-trifluoromethyl-pyrimidine-5-carboxylic acid (3,5-dichloro-phenyl)-amide] | 500
18 | Nc1ncc(C(=O)Nc2cc(Cl)cc(Cl)c2)c(C(F)(F)F)n1 [2-Amino-4-trifluoromethyl-pyrimidine-5-carboxylic acid (3,5-dichloro-phenyl)-amide] | > 10000
19 | CCCCNC(=O)c1cnc(Cl)nc1C(F)(F)F [2-Chloro-4-trifluoromethyl-pyrimidine-5-carboxylic acid butylamide] | > 10000
20 | O=C(Nc1cc(Cl)nc(Cl)n1)c1cnc(Cl)nc1C(F)(F)F [2-Chloro-4-trifluoromethyl-pyrimidine-5-carboxylic acid (2,6-dichloro-pyrimidin-4-yl)-amide] | 800
21 | Cc1ccc(NC(=O)c2cnc(Cl)nc2C(F)(F)F)s1 [2-Chloro-4-trifluoromethyl-pyrimidine-5-carboxylic acid (5-methyl-thiophen-2-yl)-amide] | 2300

Further lines, results first:

Row | IC50 [nM] | Structure (SMILES)
22 | 4600 | CCOP(=O)(COC(=O)c1cc(NC(=O)c2cnc(Cl)nc2C(F)(F)F)cc(C(F)(F)F)c1)OCC [3-[(2-Chloro-4-trifluoromethyl-pyrimidine-5-carbonyl)-amino]-5-trifluoromethyl-benzoic acid diethoxy-phosphorylmethyl ester]
23 | 170 | CCCCOC(=O)c1cc(NC(=O)c2cnc(Cl)nc2C(F)(F)F)cc(C(F)(F)F)c1 [3-[(2-Chloro-4-trifluoromethyl-pyrimidine-5-carbonyl)-amino]-5-trifluoromethyl-benzoic acid butyl ester]
24 | 1800 | O=C(OC1CCCCC1)c1cc(NC(=O)c2cnc(Cl)nc2C(F)(F)F)cc(C(F)(F)F)c1 [3-[(2-Chloro-4-trifluoromethyl-pyrimidine-5-carbonyl)-amino]-5-trifluoromethyl-benzoic acid cyclohexyl ester]
25 | > 10000 | O=C(Nc1cc(Cl)cc(Cl)c1)c1cnc(Nc2ccccc2)nc1C(F)(F)F [2-Phenylamino-4-trifluoromethyl-pyrimidine-5-carboxylic acid (3,5-dichloro-phenyl)-amide]
26 | 5000 | O=C(Nc1cc(Cl)cc(Cl)c1)c1cnc(N2CCCCC2)nc1C(F)(F)F [2-Piperidin-1-yl-4-trifluoromethyl-pyrimidine-5-carboxylic acid (3,5-dichloro-phenyl)-amide]
27 | 620 | CCCCCCOC(=O)c1cc(NC(=O)c2cnc(Cl)nc2C(F)(F)F)cc(C(F)(F)F)c1 [3-[(2-Chloro-4-trifluoromethyl-pyrimidine-5-carbonyl)-amino]-5-trifluoromethyl-benzoic acid hexyl ester]
28 | 1800 | CCCCCCCCOC(=O)c1cc(NC(=O)c2cnc(Cl)nc2C(F)(F)F)cc(C(F)(F)F)c1 [3-[(2-Chloro-4-trifluoromethyl-pyrimidine-5-carbonyl)-amino]-5-trifluoromethyl-benzoic acid octyl ester]
29 | > 10000 | COc1ncc(C(=O)Nc2cc(Cl)cc(Cl)c2)c(C(F)(F)F)n1 [2-Methoxy-4-trifluoromethyl-pyrimidine-5-carboxylic acid (3,5-dichloro-phenyl)-amide]
30 | > 10000 | O=C(Nc1cc(Cl)cc(Cl)c1)c1cncnc1C(F)(F)F [4-Trifluoromethyl-pyrimidine-5-carboxylic acid (3,5-dichloro-phenyl)-amide]
31 | 280 | CCOC(=O)c1cc(NC(=O)c2cnc(Cl)nc2C(F)(F)F)cc(C(F)(F)F)c1 [3-[(2-Chloro-4-trifluoromethyl-pyrimidine-5-carbonyl)-amino]-5-trifluoromethyl-benzoic acid ethyl ester]
